For 2 sequences, Kd results are on record in paper PMC3116947 (Journal of Molecular Recognition, 2010).

Ends that are not written are not given here.

Assay [1] deals with cSH3 domain of Grb2 (Homo sapiens, UniProt P62993). As to the kind of experiment: ITC binding of Gab1-derived peptides to wildtype cSH3 domain of Grb2. Conditions: binding affinity (Kd), 50 mM Tris, pH 8.0, 25 °C (Figure 3a).
The target in assay [2] is D190A mutant of cSH3 domain (cSH3_D190A) of Grb2 (Homo sapiens, UniProt P62993, D190A). As to the kind of experiment: ITC binding of G1 and G2 peptides to cSH3_D190A. Particulars: SD. A digest of the protocol:
(§1)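 Human Grb2 cSH3 domain (wildtype or point mutant) expressed in E. coli Rosetta2(DE3), purified by Ni-NTA and size-exclusion chromatography. 12-mer human Gab1 peptides, concentration measured gravimetrically. ITC at 25 °C in 50 mM Tris pH 8.0, 200 mM NaCl, 1 mM EDTA, 5 mM β-mercaptoethanol: 25 injections of 2–8 mM peptide into 50–200 µM cSH3. Kd from one-site non-linear least-squares fit; 3–4 independent runs, SD.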

For assay [3], the target named is E174A mutant of cSH3 domain (cSH3_E174A) of Grb2 (Homo sapiens, UniProt P62993, E174A). Description: ITC binding of G1 and G2 peptides to cSH3_E174A. The gist of the method:
as §1

Assay [4] concerns the target D187A mutant of cSH3 domain (cSH3_D187A) of Grb2 (Homo sapiens, UniProt P62993, D187A). Description: ITC binding of G1 and G2 peptides to cSH3_D187A. Conditions: SD. The gist of the method: as §1
The target in assay [5] is E171A mutant of cSH3 domain (cSH3_E171A) of Grb2 (Homo sapiens, UniProt P62993, E171A). As to the kind of experiment: ITC binding of G1 and G2 peptides to cSH3_E171A. Conditions: SD. The gist of the method:
as §1

Chain of E174A mutant of cSH3 domain (cSH3_E174A) of Grb2 (P62993 156-215 E174A limits assumed): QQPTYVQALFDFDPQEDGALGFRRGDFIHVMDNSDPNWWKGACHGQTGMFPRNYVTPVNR
Chain of D187A mutant of cSH3 domain (cSH3_D187A) of Grb2 (P62993 156-215 D187A limits assumed): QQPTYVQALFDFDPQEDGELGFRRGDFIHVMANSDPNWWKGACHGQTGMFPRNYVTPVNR
Chain of D190A mutant of cSH3 domain (cSH3_D190A) of Grb2 (P62993 156-215 D190A limits assumed): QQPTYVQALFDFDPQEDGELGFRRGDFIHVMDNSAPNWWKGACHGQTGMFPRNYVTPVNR
Chain of cSH3 domain of Grb2 (P62993 156-215 limits assumed): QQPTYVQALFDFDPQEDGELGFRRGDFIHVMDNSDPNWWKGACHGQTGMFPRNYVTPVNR
Chain of E171A mutant of cSH3 domain (cSH3_E171A) of Grb2 (P62993 156-215 E171A limits assumed): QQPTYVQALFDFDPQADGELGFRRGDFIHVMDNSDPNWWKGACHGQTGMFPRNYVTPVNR

One may read the Kd as the free concentration of one partner at which half of the binding sites on the other are occupied at equilibrium, for simple one-to-one binding. Take DIPPPRPPKPHP [Peptide G1]: the Kd in assay [1] (in the absence of NaCl) is around 50 µM; in assay [1] (in the presence of 500 mM NaCl) it was around 200 µM; in assay [2], 177 ± 17 µM; in assay [3], above 1000 µM; in assay [4], 171 ± 8 µM; in assay [5], 444 ± 55 µM.

PPPVDRNLKPDR [Peptide G2]: the dissociation constant (Kd) was 77 ± 6 µM in assay [2], above 1000 µM in assay [3], 182 ± 3 µM in assay [4] and 158 ± 1 µM in assay [5].
